Experimental data published in ChEMBL document CHEMBL1134032, “Rational design, synthesis, and biological evaluation of rigid pyrrolidone analogues as potential inhibitors of prostate cancer cell growth” (Bioorg Med Chem Lett, 2001).

How the values were obtained:
[1] = biological target: T1, Protein kinase C epsilon type (Homo sapiens, UniProt Q02156); assay: Inhibition of [3H]-phorbol 12,13-dibutyrate (PDBu) binding to human recombinant protein kinase C epsilon
T1 sequence (Q02156 whole entry): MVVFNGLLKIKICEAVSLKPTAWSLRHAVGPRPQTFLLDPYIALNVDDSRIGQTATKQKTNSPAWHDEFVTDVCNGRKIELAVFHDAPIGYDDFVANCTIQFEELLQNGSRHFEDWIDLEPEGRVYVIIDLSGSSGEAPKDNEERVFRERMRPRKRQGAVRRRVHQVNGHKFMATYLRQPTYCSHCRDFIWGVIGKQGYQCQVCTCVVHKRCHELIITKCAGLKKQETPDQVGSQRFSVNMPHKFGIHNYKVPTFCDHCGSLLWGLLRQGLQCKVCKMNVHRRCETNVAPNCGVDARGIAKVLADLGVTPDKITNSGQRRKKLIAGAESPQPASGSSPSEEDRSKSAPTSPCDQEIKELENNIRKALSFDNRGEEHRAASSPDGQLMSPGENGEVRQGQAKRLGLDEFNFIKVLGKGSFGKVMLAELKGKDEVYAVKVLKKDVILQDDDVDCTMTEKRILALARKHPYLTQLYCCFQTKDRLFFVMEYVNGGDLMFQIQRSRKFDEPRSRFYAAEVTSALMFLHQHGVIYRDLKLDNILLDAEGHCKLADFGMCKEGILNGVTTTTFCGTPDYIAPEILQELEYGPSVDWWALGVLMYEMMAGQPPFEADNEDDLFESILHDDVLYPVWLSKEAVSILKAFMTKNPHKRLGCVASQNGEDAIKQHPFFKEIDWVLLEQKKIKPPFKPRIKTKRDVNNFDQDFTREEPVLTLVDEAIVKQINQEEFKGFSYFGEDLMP
Method in brief: (§1)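 Competitive displacement of [3H]PDBu binding from recombinant human PKC isozymes (alpha, beta, gamma, delta, epsilon), each tested separately. Affinity is reported as Ki in nM.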

[2] = biological target: Protein kinase C delta type (Homo sapiens, UniProt Q05655); assay: Inhibition of [3H]-phorbol 12,13-dibutyrate (PDBu) binding to human recombinant protein kinase C delta; method in brief: as §1
Sequence of Protein kinase C delta type (Q05655 whole entry): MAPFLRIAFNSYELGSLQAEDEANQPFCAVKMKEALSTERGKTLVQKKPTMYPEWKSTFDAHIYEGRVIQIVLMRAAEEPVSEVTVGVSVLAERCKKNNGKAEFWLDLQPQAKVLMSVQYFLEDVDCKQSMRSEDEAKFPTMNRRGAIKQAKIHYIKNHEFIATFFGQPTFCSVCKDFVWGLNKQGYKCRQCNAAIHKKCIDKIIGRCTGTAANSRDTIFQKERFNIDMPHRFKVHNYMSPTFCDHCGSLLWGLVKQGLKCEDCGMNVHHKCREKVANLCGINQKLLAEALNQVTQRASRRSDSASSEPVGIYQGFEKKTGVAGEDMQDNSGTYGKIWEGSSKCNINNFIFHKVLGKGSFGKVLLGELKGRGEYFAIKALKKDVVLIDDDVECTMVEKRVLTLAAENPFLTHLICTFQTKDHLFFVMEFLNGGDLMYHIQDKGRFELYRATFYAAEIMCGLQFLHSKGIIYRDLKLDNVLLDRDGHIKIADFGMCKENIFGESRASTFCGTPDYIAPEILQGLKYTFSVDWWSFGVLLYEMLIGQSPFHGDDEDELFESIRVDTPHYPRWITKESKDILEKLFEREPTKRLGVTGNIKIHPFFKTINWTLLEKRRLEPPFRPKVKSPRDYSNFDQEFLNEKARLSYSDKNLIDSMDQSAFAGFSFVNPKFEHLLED

[3] = biological target: Protein kinase C alpha type (Homo sapiens, UniProt P17252); assay: Inhibition of [3H]-phorbol 12,13-dibutyrate (PDBu) binding to human recombinant protein kinase C alpha; method in brief: as §1
[4] = biological target: Protein kinase C gamma type (Homo sapiens, UniProt P05129); assay: Inhibition of [3H]-phorbol 12,13-dibutyrate (PDBu) binding to human recombinant protein kinase C gamma; method in brief: as §1
[5] = biological target: Protein kinase C beta type (Homo sapiens, UniProt P05771); assay: Inhibition of [3H]-phorbol 12,13-dibutyrate (PDBu) binding to human recombinant protein kinase C beta; method in brief: as §1
Sequence of Protein kinase C beta type (P05771 whole entry): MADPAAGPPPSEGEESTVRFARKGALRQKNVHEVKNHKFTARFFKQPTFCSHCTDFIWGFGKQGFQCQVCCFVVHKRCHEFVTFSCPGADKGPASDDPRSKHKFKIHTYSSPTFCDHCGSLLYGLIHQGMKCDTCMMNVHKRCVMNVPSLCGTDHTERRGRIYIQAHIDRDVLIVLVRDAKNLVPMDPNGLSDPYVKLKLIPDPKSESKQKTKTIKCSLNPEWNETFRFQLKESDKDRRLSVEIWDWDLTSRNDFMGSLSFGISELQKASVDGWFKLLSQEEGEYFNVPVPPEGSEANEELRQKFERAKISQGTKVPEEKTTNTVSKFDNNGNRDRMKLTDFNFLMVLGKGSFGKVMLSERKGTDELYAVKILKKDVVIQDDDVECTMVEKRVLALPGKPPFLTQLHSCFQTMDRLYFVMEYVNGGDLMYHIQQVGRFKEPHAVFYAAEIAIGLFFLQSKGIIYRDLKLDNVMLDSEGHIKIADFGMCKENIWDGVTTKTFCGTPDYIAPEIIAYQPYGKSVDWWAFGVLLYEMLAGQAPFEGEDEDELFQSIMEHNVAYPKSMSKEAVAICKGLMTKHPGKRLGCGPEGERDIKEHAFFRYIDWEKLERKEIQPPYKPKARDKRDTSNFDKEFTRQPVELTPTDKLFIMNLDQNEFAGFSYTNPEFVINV

Row | SMILES | Ki [1] [nM] | Ki [2] [nM] | Ki [3] [nM] | Ki [4] [nM] | Ki [5] [nM]
1 | CCCCCCCCC#Cc1ccc2c(c1)[C@](C)(C(C)C)[C@H]1C(=O)N[C@H](CO)[C@@H]21 | 469 | 1630 | 580 | 279 | –
2 | CCCCCCCCC#Cc1ccc2c(c1)C[C@@H](CO)NC(=O)[C@H](C(C)C)N2C | 40 | 114 | 23 | 43 | 70
3 | CCCCCCCCCCCCCC(=O)O[C@@H]1[C@@H](C)[C@@]2(O)[C@@H](C=C(CO)C[C@]3(O)C(=O)C(C)=C[C@@H]23)[C@@H]2C(C)(C)[C@]12OC(C)=O [PHORBOL MYRISTATE ACETATE] | 0.45 | 0.8 | – | 4.9 | 1.8
